# Reference: ChEMBL document CHEMBL4765413, “Discovery of novel anti-angiogenesis agents. Part 11: Development of PROTACs based on active molecules with potency of promoting vascular normalization” (Eur J Med Chem, 2020)
# Experiments:
# [1] = target: Vascular endothelial growth factor receptor 2 (Homo sapiens, UniProt P35968); experiment: Inhibition of recombinant human N-terminal GST-tagged VEGFR2 (789 to end residues) expressed in baculovirus infected Sf9 insect cells using Poly (4:1 Glu, Tyr) as substrate incubated for 1 hr by ADP-Glo luminescent assay
# Chain of Vascular endothelial growth factor receptor 2 (P35968 whole entry): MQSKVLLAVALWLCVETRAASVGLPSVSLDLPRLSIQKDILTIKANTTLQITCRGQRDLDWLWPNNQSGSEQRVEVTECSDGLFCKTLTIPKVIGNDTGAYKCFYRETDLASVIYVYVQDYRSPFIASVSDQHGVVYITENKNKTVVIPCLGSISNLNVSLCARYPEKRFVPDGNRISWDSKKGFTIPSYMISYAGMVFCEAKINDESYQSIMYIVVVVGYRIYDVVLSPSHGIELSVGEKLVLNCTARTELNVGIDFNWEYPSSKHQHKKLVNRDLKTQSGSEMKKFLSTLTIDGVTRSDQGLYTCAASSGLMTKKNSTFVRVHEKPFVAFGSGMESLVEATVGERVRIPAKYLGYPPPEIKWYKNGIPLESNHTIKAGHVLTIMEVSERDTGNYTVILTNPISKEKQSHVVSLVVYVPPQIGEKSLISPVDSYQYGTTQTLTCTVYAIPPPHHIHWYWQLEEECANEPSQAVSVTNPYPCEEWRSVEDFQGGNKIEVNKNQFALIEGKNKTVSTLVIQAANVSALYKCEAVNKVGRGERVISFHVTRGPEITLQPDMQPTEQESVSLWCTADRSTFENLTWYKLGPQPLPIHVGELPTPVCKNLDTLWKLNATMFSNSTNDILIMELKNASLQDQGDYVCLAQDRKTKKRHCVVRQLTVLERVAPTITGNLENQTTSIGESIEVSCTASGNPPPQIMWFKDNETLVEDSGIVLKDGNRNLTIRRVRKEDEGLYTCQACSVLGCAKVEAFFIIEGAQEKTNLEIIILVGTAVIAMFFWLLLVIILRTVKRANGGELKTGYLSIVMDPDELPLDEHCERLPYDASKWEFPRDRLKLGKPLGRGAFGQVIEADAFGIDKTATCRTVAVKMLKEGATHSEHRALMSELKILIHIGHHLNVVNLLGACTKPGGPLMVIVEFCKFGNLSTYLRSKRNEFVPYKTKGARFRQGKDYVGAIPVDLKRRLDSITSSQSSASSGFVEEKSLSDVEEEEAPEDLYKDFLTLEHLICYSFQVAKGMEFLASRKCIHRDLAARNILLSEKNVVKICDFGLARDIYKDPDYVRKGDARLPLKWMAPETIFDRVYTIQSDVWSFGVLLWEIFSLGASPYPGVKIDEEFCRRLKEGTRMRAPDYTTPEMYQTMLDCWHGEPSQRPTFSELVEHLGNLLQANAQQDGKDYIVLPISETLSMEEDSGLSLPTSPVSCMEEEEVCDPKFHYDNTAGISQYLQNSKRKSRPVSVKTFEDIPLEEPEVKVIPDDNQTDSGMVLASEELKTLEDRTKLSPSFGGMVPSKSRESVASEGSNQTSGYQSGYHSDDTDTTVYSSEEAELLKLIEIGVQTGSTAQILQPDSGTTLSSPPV
# [2] = tested on: EA.hy 926; experiment: Antiangiogenic activity in human EA.hy 926 cells measured after 24 hrs by MTT assay; conditions: EA.hy 926, 24 h
# [3] = tested on: HEK293; experiment: Cytotoxicity against HEK293 cells measured after 24 hrs by MTT assay; assay type: cell-based; conditions: human, hek293, 24 h
# [4] = target: von Hippel-Lindau disease tumor suppressor/Vascular endothelial growth factor receptor 2 (Homo sapiens) (UniProt P35968+P40337); experiment: Protac activity at VHL/VEGFR2 in human EA.hy 926 cells assessed as induction of VEGFR2 degradation at 80 uM measured after 72 hrs by Western blot analysis relative to control; assay type: cell-based
# Chain of von Hippel-Lindau disease tumor suppressor/Vascular endothelial growth factor receptor 2 (Homo sapiens) (P35968 20-1356 limits assumed): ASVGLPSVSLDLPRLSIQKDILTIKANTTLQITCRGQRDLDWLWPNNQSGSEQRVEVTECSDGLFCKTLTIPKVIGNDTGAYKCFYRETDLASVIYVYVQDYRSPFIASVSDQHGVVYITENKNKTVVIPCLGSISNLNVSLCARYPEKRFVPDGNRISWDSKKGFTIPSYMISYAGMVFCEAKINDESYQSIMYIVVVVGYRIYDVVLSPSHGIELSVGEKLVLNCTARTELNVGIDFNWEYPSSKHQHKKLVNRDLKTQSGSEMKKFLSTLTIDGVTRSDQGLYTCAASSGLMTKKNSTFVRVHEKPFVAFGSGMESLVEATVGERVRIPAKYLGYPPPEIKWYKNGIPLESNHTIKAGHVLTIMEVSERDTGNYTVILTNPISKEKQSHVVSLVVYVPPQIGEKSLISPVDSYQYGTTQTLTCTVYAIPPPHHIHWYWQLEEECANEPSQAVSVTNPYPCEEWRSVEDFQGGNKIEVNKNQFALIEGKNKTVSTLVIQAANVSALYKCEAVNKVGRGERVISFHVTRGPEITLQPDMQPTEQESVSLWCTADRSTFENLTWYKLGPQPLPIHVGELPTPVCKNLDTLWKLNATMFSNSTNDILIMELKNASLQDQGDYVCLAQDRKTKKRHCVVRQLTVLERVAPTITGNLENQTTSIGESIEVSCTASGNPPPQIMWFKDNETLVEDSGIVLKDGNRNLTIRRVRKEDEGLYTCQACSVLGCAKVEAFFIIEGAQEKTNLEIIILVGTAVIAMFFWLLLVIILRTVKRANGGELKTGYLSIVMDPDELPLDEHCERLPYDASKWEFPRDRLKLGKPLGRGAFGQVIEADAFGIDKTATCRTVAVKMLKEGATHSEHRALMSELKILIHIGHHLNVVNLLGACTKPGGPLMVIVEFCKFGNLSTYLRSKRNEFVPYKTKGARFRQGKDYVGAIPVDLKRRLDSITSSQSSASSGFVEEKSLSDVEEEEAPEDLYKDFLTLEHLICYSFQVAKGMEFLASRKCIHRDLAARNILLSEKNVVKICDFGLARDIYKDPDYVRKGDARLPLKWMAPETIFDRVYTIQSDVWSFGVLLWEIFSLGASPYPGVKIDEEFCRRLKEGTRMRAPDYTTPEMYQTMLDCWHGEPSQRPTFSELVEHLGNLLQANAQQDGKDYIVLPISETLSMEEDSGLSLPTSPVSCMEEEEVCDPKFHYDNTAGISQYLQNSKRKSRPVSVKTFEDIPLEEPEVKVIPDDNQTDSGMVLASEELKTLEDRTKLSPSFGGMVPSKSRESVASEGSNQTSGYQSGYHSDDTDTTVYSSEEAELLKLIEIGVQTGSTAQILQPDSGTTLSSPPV
# Chain of von Hippel-Lindau disease tumor suppressor/Vascular endothelial growth factor receptor 2 (Homo sapiens) (P40337 whole entry partner): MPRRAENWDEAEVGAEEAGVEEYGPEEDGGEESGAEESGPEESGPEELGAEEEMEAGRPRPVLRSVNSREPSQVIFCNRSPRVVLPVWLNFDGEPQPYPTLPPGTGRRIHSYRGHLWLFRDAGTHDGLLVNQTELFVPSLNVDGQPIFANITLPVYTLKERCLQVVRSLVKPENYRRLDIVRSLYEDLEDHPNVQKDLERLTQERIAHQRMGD
# Procedure, shortened: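 EA.hy926 cells were exposed to DMSO vehicle or test compound, then lysed in SDS sample buffer and normalized by BCA protein assay. Equal protein amounts were run on SDS-PAGE and transferred to PVDF. Membranes were blocked in 5% milk/TBS-Tween and probed with anti-VEGFR-2 (1:500), with GAPDH (1:10000) as loading control. Detection used HRP secondary and ECL, with densitometric quantification.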
Structure (SMILES),IC50 [1],IC50 [2],Activity [3],Activity [4]
Cc1ncsc1-c1ccc(CNC(=O)[C@@H]2C[C@@H](O)CN2C(=O)[C@@H](NC(=O)CCCCCCCCCCC(=O)n2nc(N)c3c(-c4cccc(NC(=O)Nc5cccc(C(C)C)c5)c4)cccc32)C(C)(C)C)cc1,0.208 µM,32.8 µM,Non-Toxic,70%
Cc1ccc(F)c(NC(=O)Nc2ccc(-c3cccc4[nH]nc(N)c34)cc2)c1 [LINIFANIB],–,2.48 µM,–,–
CC(C)c1cccc(NC(=O)Nc2cccc(-c3cccc4[nH]nc(N)c34)c2)c1,–,51.6 µM,–,–
Cc1ncsc1-c1ccc(CNC(=O)[C@@H]2C[C@@H](O)CN2C(=O)[C@@H](NC(=O)CCCCCC(=O)n2nc(N)c3c(-c4cccc(NC(=O)Nc5cccc(C(C)C)c5)c4)cccc32)C(C)(C)C)cc1,> 1 µM,> 100 µM,Non-Toxic,–
